Laboratory results published in ChEMBL document CHEMBL3797032, “Synthesis and in vitro growth inhibitory activity of novel silyl- and trityl-modified nucleosides” (Bioorg Med Chem, 2016).

Experiments:
[1] = Growth inhibition of human Hs683 cells assessed as reduction in cell viability incubated for 72 hrs by MTT assay; format: functional; settings: Hs 683, 72 h
Procedure, shortened: (§1)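 Glioma cells grown adherent: Hs683 in DMEM + 5–10% FBS, U373 in Earle's MEM + 10% FBS and 1 mM sodium pyruvate; trypan blue viability check before use. Exposed for 72 h to 0.01–100 μM, narciclasine as positive control. MTT read-out with formazan dissolved in DMSO; GI50 is the concentration giving 50% growth reduction versus untreated controls.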

[2] = Growth inhibition of human U373 cells assessed as reduction in cell viability incubated for 72 hrs by MTT assay; format: functional, U-373MG ATCC; settings: U373 MG; procedure, shortened: as §1
[3] = Growth inhibition of human WBC cells assessed as cell viability at 100 uM incubated for 24 hrs by MTT assay; format: cell-based; settings: WBC cells (white blood cells), read-out: Activity
Procedure, shortened: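 Freshly isolated human peripheral leucocytes from volunteers, exposed at a single final concentration of 100 μM for 24 h, camptothecin as comparator. Viability read by MTT assay with formazan dissolved in DMSO.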

HT-29 = assay: Growth inhibition of human HT-29 cells assessed as cell viability at 100 uM incubated for 24 hrs by MTT assay; format: functional; settings: HT-29, 24 h, read-out: Activity
Procedure, shortened: (§2)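 Leukemic lines (HL-60, K562, Jurkat) grown in suspension in RPMI-1640 + 10% heat-inactivated FBS. Colorectal HT-29 and Caco-2 grown adherent in DMEM + 5–10% FBS. Cells kept at 37 °C, 5% CO2, and checked for viability by trypan blue before use. Single final concentration 100 μM for 24 h at 37 °C, camptothecin as positive control. MTT read-out with formazan dissolved in DMSO; viability expressed relative to untreated control set at 100%.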

[4] = Growth inhibition of human HL60 cells assessed as cell viability at 100 uM incubated for 24 hrs by MTT assay; format: functional; settings: HL-60, 24 h, read-out: Activity; procedure, shortened: as §2
Jurkat = assay: Growth inhibition of human Jurkat cells assessed as cell viability at 100 uM incubated for 24 hrs by MTT assay; format: functional; settings: read-out: Activity; procedure, shortened: as §2
[5] = Growth inhibition of human Caco2 cells assessed as cell viability at 100 uM incubated for 24 hrs by MTT assay; format: functional; settings: Caco-2, 24 h, read-out: Activity; procedure, shortened: as §2
K562 = assay: Growth inhibition of human K562 cells assessed as cell viability at 100 uM incubated for 24 hrs by MTT assay; format: functional; settings: K562, 24 h, read-out: Activity; procedure, shortened: as §2

SMILES	GI50 [1]	GI50 [2]	viability at 24 h, 100 µM [3]	viability at 100 µM (HT-29)	viability at 100 µM [4]	viability at 100 µM (Jurkat)	viability at 100 µM [5]	viability at 100 µM (K562)
CC(C)(C)[Si](C)(C)OC[C@H]1O[C@@H](n2ccc(=O)[nH]c2=O)[C@H](O)[C@@H]1O	84 µM	71 µM						
CC(C)(C)[Si](OC[C@H]1O[C@@H](n2cnc3c(N)ncnc32)[C@H](O)[C@@H]1O)(c1ccccc1)c1ccccc1	46 µM	44 µM	59.3%	> 50%	27.9%	18.3%	> 50%	45.5%
COc1ccc(C(OC[C@H]2O[C@@H](n3ccc(=O)n(C(=O)c4ccccc4)c3=O)[C@H](OC(C)=O)[C@@H]2OC(C)=O)(c2ccccc2)c2ccc(OC)cc2)cc1	44 µM	39 µM						
CC(=O)O[C@@H]1[C@H](OC(C)=O)[C@@H](CO[Si](c2ccccc2)(c2ccccc2)C(C)(C)C)O[C@H]1n1ccc(=O)[nH]c1=O	29 µM	32 µM	100%	> 50%	11.2%	> 50%	> 50%	35.5%
CC(C)(C)[Si](OC[C@H]1O[C@@H](n2ccc(N)nc2=O)[C@H](O)[C@@H]1O)(c1ccccc1)c1ccccc1	40 µM	28 µM	100%	25.6%	26%	16%	37.2%	35.6%
COc1ccc(C(OC[C@H]2O[C@@H](n3ccc(=O)[nH]c3=O)[C@H](O)[C@@H]2O)(c2ccccc2)c2ccc(OC)cc2)cc1	39 µM	40 µM	82.7%	27.8%	6.5%	5.2%	26.1%	8.3%
CC(=O)O[C@@H]1[C@H](OC(C)=O)[C@@H](CO[Si](c2ccccc2)(c2ccccc2)C(C)(C)C)O[C@H]1n1ccc(=O)n(C(=O)c2ccccc2)c1=O	35 µM	26 µM						
Cc1cn([C@@H]2O[C@H](CO[Si](C)(C)C(C)(C)C(C)C)[C@@H](O)[C@H]2O)c(=O)[nH]c1=O	64 µM	68 µM						
CC(C)[Si]1(C(C)C)OC[C@H]2O[C@@H](n3ccc(=O)[nH]c3=O)C(=O)[C@@H]2O[Si](C(C)C)(C(C)C)O1	70 µM	71 µM						
Cc1cn([C@@H]2O[C@@H]3CO[Si](C(C)C)(C(C)C)O[Si](C(C)C)(C(C)C)O[C@H]3[C@H]2O)c(=O)[nH]c1=O	91 µM	87 µM						
Cc1cn([C@@H]2O[C@H](CO[Si](c3ccccc3)(c3ccccc3)C(C)(C)C)[C@@H](O)[C@H]2O)c(=O)[nH]c1=O	27 µM	25 µM						
CC(C)[Si]1(C(C)C)OC[C@H]2O[C@@H](n3ccc(=O)[nH]c3=O)[C@H](O)[C@@H]2O[Si](C(C)C)(C(C)C)O1	83 µM	81 µM						
COc1ccc(C(OC[C@H]2O[C@@H](n3ccc(=O)[nH]c3=O)[C@H](OC(C)=O)[C@@H]2OC(C)=O)(c2ccccc2)c2ccc(OC)cc2)cc1	28 µM	40 µM	100%	> 50%	> 50%	> 50%	> 50%	> 50%
CC(C)C(C)(C)[Si](C)(C)OC[C@H]1O[C@@H](n2ccc(=O)[nH]c2=O)[C@H](O)[C@@H]1O	> 100 µM	> 100 µM						
CC(C)(C)[Si](OC[C@H]1O[C@@H](n2ccc(=O)[nH]c2=O)[C@H](O)[C@@H]1O)(c1ccccc1)c1ccccc1	35 µM	36 µM	61.5%	29.4%	5.6%	6.3%	37.4%	9.4%
Cc1cn([C@@H]2O[C@H](CO[Si](C)(C)C(C)(C)C)[C@@H](O)[C@H]2O)c(=O)[nH]c1=O	77 µM	> 100 µM						
CC(C)[Si]1(C(C)C)OC[C@H]2O[C@@H](n3ccc(=O)n(C(=O)c4ccccc4)c3=O)[C@H](O)[C@@H]2O[Si](C(C)C)(C(C)C)O1	29 µM	29 µM						
CC[C@@]1(O)C(=O)OCc2c1cc1n(c2=O)Cc2cc3ccccc3nc2-1 [CAMPTOTHECIN]			34.6%	11.4%	23.4%	8.9%	12.8%	39.6%
O=C1N[C@@H]2C(=C[C@H](O)[C@@H](O)[C@H]2O)c2cc3c(c(O)c21)OCO3 [NARCICLASINE]	0.04 µM	0.029 µM						
